Reference: ChEMBL document CHEMBL1124505, “Inhibition of aminopeptidases by peptides containing ketomethylene and hydroxyethylene amide bond replacements” (J Med Chem, 1989)

How the values were obtained:
[1] = biological target: T1, Aminopeptidase B (Rattus norvegicus, UniProt O09175); experiment: Competitive inhibition of aminopeptidase B or arginyl aminopeptidase purified from rat liver; Ki value reporting the slope effect(Kis)
T1 sequence (O09175 whole entry): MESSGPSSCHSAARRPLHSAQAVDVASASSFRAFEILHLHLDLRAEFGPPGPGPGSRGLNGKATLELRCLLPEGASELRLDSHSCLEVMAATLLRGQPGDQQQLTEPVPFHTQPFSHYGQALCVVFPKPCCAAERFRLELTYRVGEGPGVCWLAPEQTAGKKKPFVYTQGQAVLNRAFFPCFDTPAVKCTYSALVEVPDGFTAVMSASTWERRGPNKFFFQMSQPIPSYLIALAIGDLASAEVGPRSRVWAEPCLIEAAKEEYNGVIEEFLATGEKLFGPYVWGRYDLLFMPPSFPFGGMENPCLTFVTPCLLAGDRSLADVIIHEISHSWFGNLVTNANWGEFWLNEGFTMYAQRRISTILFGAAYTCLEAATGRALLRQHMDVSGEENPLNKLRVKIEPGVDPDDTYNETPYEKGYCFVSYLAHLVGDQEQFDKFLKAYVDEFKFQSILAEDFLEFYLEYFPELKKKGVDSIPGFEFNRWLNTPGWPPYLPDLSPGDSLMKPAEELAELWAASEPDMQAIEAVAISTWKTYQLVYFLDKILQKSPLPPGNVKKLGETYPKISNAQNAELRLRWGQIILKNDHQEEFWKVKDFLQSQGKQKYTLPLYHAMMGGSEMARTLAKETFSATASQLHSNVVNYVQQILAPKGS
How it was run: (§1)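 Arginyl aminopeptidase purified from rat liver. Substrate L-arginine p-nitroanilide in 0.10 M PIPES, pH 7.0, with 0.20 M NaCl and 1 mM DTT, at 25 °C. Initial velocities read as p-nitroaniline release at 405 nm (E = 9620 L/mol·cm). Slow-binding inhibitors preincubated 15 min with enzyme before substrate was added; others started by adding enzyme.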

[2] = biological target: T1, Aminopeptidase B; experiment: (§2) Inhibition of aminopeptidase B or arginyl aminopeptidase purified from rat liver; format: tissue-based
How it was run: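 Initial rates taken as p-nitroaniline release at 405 nm. Slow-binding inhibitors were preincubated with enzyme 15 min before substrate was added; others were started with enzyme.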

[3] = biological target: T2, Renin (Homo sapiens, UniProt P00797); experiment: Inhibition of enzyme renin
T2 sequence (P00797 whole entry): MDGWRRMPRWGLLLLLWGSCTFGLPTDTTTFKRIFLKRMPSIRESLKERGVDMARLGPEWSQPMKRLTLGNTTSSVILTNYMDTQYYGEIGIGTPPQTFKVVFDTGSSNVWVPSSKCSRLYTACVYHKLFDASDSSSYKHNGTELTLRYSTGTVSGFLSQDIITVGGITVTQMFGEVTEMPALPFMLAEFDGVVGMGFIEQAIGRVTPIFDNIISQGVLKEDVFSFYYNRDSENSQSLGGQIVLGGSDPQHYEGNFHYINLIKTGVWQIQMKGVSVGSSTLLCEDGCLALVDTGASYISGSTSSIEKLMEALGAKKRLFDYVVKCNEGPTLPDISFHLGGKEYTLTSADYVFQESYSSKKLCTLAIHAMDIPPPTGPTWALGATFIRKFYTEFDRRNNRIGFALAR

[4] = biological target: T1, Aminopeptidase B; experiment: as §2; how it was run: as §1
[5] = biological target: T1, Aminopeptidase B; experiment: Competitive inhibition of aminopeptidase B or arginyl aminopeptidase purified from rat liver; how it was run: as §1
[6] = biological target: T1, Aminopeptidase B; experiment: Non-competitive inhibition of aminopeptidase B or arginyl aminopeptidase purified from rat liver; Ki value reporting the intercept effect(Kii); how it was run: as §1
[7] = biological target: T1, Aminopeptidase B; experiment: Non-competitive inhibition of aminopeptidase B or arginyl aminopeptidase purified from rat liver; Ki value reporting the Kid; how it was run: as §1
[8] = biological target: T1, Aminopeptidase B; experiment: Non-competitive inhibition of aminopeptidase B or arginyl aminopeptidase purified from rat liver; Ki value reporting the slope effect(Kis); how it was run: as §1
[9] = biological target: Pancreatic elastase (Sus scrofa, UniProt P08419+P00772); experiment: Inhibition of porcine pancreatic elastase; format: protein assay

Work on `CC(C)C[C@H](N)C(=O)CC(Cc1ccccc1)C(=O)O` (stereo partly specified) yielded a Ki [1] of 0.17 µM.
For `NC(N)=NCCC[C@H](N)C(=O)C[C@@H](Cc1ccccc1)C(=O)O`, the Ki [2] was 0.0025 µM.
`CC(C)C[C@@H](N)C(=O)CC(Cc1ccccc1)C(=O)O` (stereo partly specified) showed a Ki [1] of 0.77 µM.
In the case of `CC(CC(=O)[C@@H](N)CCCCN)C(=O)O` (stereo partly specified), the Ki [1] is reported as 2 µM.
In the case of `NCCCC[C@H](N)C(=O)CC(Cc1ccccc1)C(=O)O` (stereo partly specified), the Ki [1] is reported as 0.004 µM.
Compound `CC(C)CC(N)C(=O)CC(C)C(=O)O` (stereo unspecified) has a Ki [1] of 130 µM.
`CC(C)C[C@H](NC(=O)[C@@H](O)[C@H](N)Cc1ccccc1)C(=O)O` [UBENIMEX] showed a Ki [2] of 0.014 µM.
`N=C(N)NCCC[C@H](N)C(=O)C[C@@H](Cc1ccc(O)cc1)C(=O)O` showed a Ki [2] of 0.00084 µM.
`CC(C)C[C@H](CN[C@H](CC(C)C)C(=O)N[C@H](C(=O)N[C@@H](Cc1ccc(O)cc1)C(=O)O)C(C)C)NC(=O)C(Cc1c[nH]cn1)NC(=O)[C@H](Cc1ccccc1)NC(=O)[C@@H]1CCCN1C(=O)C(N)Cc1c[nH]cn1` (stereo in doubt) was tested, and the Ki [3] was 1 µM.
`CC(C)CCNC(=O)C(NC(=O)C(Cc1ccccc1)CC(O)C(N)CC(C)C)C(C)C` (stereo unspecified) was tested, and the IC50 [4] was greater than 600 µM.
With `CC(C)CCNC(=O)[C@@H](NC(=O)[C@H](C)CC(=O)[C@@H](N)CC(C)C)C(C)C` the IC50 [5] was greater than 400 µM.
Compound `CC(C)CCNC(=O)[C@@H](NC(=O)[C@H](CC(=O)[C@@H](N)CC(C)C)Cc1ccccc1)C(C)C` has a Ki [1] of 36 µM.
Compound `CC(CC(=O)[C@@H](N)CCCCN)C(=O)NC(Cc1ccccc1)C(=O)O` (stereo partly specified) has a Ki [6] of 2 µM, a Ki [7] of 2.8 µM and a Ki [8] of 8.8 µM.
`COC(=O)CCC(=O)C(C)NC(=O)c1ccccc1` (stereo unspecified) showed a Ki [9] of 4200 µM.
